Measurements published in ChEMBL document CHEMBL1154974, “Semi-automated high-throughput fluorescent intercalator displacement-based discovery of cytotoxic DNA binding agents from a large compound library” (Bioorg Med Chem Lett, 2010).
*1 amine or outer side, *2 acyl side, *3 side chain or, on linkers, in order; H or OH if unused. Where a SMILES comes first, the peptide text is derived from it. Bridges are numbered along the chain shown (N, C = ends). Roman numbers before positions name the chains, in order. [ ]: non-standard residue; d: D form. Actinocin(1to9) = Cc1c2oc3c(C)ccc(C(=O)[*:2])c3nc-2c(C(=O)[*:1])c(N)c1=O; NMeV = CN[C@H](C(=O)O)C(C)C; Sar = CNCC(=O)O

Experiments:
Nucleic Acid [1] = assay: Binding affinity to calf thymus DNA assessed as decrease in ethidium bromide fluorescence at 10 uM by HT-FID assay; format: nucleic-acid assay; settings: Bos taurus
Nucleic Acid [2] = assay: Binding affinity to poly dA/dT DNA assessed as change in melting temperature by thermal denaturation assay; format: nucleic-acid assay
Nucleic Acid [3] = assay: Binding affinity to G/C-rich DNA oligonucleotide assessed as change in melting temperature by thermal denaturation assay; format: nucleic-acid assay
Nucleic Acid [4] = assay: Binding affinity to calf thymus DNA assessed as decrease in ethidium bromide fluorescence by FID assay; format: nucleic-acid assay, Bos taurus
How it was run: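 Concentration-response FID using plate conditions as in the screen (calf thymus DNA, ethidium bromide, Tris buffer). Compound added to final 0.1-50 μM, from gravimetrically prepared stocks. FD50 taken as concentration giving 50% fluorescence decrease within each compound's achievable range; maximum %F decrease measured experimentally.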

[5] = Cytotoxicity against human SF-767 cells assessed as viable cells after 72 hrs by MTT assay; format: functional; settings: SF767, 72 h, read-out: LC50 (the source's name)
How it was run: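 SF767 glioblastoma cells, 2000 per well, grown 24 h, then exposed to increasing concentrations of compound for 72 h. Viable cells read by MTT with standard protocols. Media-only blank in each treatment group as background. Run in triplicate. LC50 read graphically from plots of % surviving cells against concentration.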

Structure (SMILES) | Binding Decrease (Nucleic Acid [1]) [%] | ΔTm (Nucleic Acid [2]) [°C] | ΔTm (Nucleic Acid [3]) [°C] | EC50 (Nucleic Acid [4]) [µM] | CC50 [5] [µM]
Cc1ccc(Nc2nc(N)nc(CN3CCC(Cc4ccccc4)CC3)n2)cc1 | 32 | > 45 | 0 | 5.5 | 26
Cc1cccn2c(=O)c3cc(C(=O)NCCc4ccccc4)c(=N)n(CCc4ccccc4)c3nc12 | 22 | 0 | 10 | 7.7 | > 25
CCc1ccc2c(C)nc(NC3=NC(C)(C)C=C(C)N3)nc2c1 | 40 | 10 | 0 | 7.7 | 2.6
CC(C)c1ccc(CNc2ccc3c(c2)ncn3C)cc1 | 32 | > 45 | 0 | 4.4 | 10
CCc1ccc(C2NCc3ccccc3-n3cccc32)cc1 (stereo not drawn) | 36 | > 45 | 0 | 9.4 | 35
CC(C)c1ccc(CNCCC(c2ccccc2)c2ccco2)cc1 (stereo not drawn) | 34 | > 45 | 0 | 13.5 | 13
Cn1cc(NC(=O)c2cc(NC(=O)CNC(=N)N)cn2C)cc1C(=O)NCCC(=N)N [NETROPSIN] | 32 | 45 | 0 | 5.1 | –
Cc1c2oc3c(C)ccc(C(=O)N[C@@H]4C(=O)N[C@H](C(C)C)C(=O)N5CCC[C@H]5C(=O)N(C)CC(=O)N(C)[C@@H](C(C)C)C(=O)O[C@@H]4C)c3nc-2c(C(=O)N[C@@H]2C(=O)N[C@H](C(C)C)C(=O)N3CCC[C@H]3C(=O)N(C)CC(=O)N(C)[C@@H](C(C)C)C(=O)O[C@@H]2C)c(N)c1=O [DACTINOMYCIN] (I: T[dV]P[Sar][NMeV] / II: T[dV]P[Sar][NMeV]; ester I:1-I:C, II:1-II:C; linker I:N-II:N via Actinocin(1to9)) | 63 | > 45 | 10 | 4.3 | –
CCOC(=O)Cn1c(=N)n(CCOc2cccc(C)c2)c2ccccc21 | 46 | > 45 | 0 | 7.7 | > 50
